From publication PMC12541585 (Acta Pharmaceutica Sinica. B, 2025)

System: MDA-MB-231 xenograft
Test: MDA-MB-231 xenograft model
Format: in vivo, BALB/c nude mice
Conditions: immunohistochemical staining of MDA-MB-231 tumors, vs control group
Outline: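 Female nude mice received 5×10^6 MDA-MB-231 cells in 100 μL Matrigel/PBS (1:1) subcutaneously into the right flank. At ≥80 mm³, mice were randomised into five groups, each dosed intraperitoneally every three days: test compound at 0.1, 0.5 or 1 mg/kg, paclitaxel 4 mg/kg, or PBS. Excised tumour sections were stained with anti-CXCR4 (1:100, 4 °C overnight), then HRP secondary (30 min) and DAB.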

CC(=O)O[C@H]1C(=O)[C@@]2(C)[C@H]([C@H](OC(=O)c3ccccc3)[C@]3(O)C[C@H](OC(=O)[C@H](O)[C@@H](NC(=O)c4ccccc4)c4ccccc4)C(C)=C1C3(C)C)[C@]1(OC(C)=O)CO[C@@H]1C[C@@H]2O [PTX, Paclitaxel]
proportion of CXCR4-positive cells in tumor tissue: little effect
